The text below walks through data of ChEMBL document CHEMBL2016444, “Discovery of novel 2-piperidinol-3-(arylsulfonyl)quinoxalines as phosphoinositide 3-kinase α (PI3Kα) inhibitors” (Bioorg Med Chem, 2012).

Molecules are shown by their SMILES. Calls of active or inactive are those of the source. The rule behind the calls is not given here.

In one assay the test system is HL-60. Put plainly: Cytotoxicity against human HL60 cells after 72 hrs by MTT assay. To be noted: HL-60, 72 h. Format: functional, cell-based. The essentials:
(§1)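 Cells grown in RPMI-1640 with heat-inactivated 10% FBS, penicillin 100 units/mL, streptomycin, 37 °C, 20% O₂, 5% CO₂. Compounds from 10.0 mg/mL DMSO stocks, diluted. Cells plated 24 h, then exposed to a range of concentrations for 72 h; viable cells read by MTT kit per manufacturer's instructions.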

For a further assay, the system named is KB. Put plainly: Cytotoxicity against human KB cells after 72 hrs by MTT assay. Format: functional, cell-based. The essentials: as §1
A further assay has as its system PC-3. Put plainly: Cytotoxicity against human PC3 cells after 72 hrs by MTT assay. The assay is classed as functional, cell-based. As to conditions: PC-3, 72 h. Put shortly:
as §1

Another assay concerns HCT-116. Put plainly: Cytotoxicity against human HCT116 cells after 72 hrs by MTT assay. The assay is classed as functional, cell-based. To be noted: HCT-116, 72 h. Put shortly:
as §1

Another assay relates to A549. Put plainly: Cytotoxicity against human A549 cells after 72 hrs by MTT assay. The assay is classed as functional, cell-based. As to conditions: A549, 72 h. The essentials: as §1
The target in assay [1] is T1, Phosphatidylinositol 4,5-bisphosphate 3-kinase catalytic subunit alpha isoform (Homo sapiens, UniProt P42336). Put plainly: Inhibition of PI3Kalpha using diC8-PI(4,5)P2 as substrate after 3 hrs by competitive fluorescence polarization assay. Put shortly: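 Competitive fluorescence polarization. Buffer includes MgCl₂ and 10 mM DTT, with diC₈-PI(4,5)P₂ as substrate. Incubated 3 h at room temperature, then quenched with chelators. Phosphoinositide binding protein and a fluorophore-labeled phosphoinositide tracer were added, and samples equilibrated 1 h in the dark before reading.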

In assay [2] the target is T1, Phosphatidylinositol 4,5-bisphosphate 3-kinase catalytic subunit alpha isoform. Put plainly: Inhibition of PI3Kalpha-mediated AKT Ser473 phosphorylation in human PC3 cells at 10 uM after 3 hrs by Western blot analysis. Format: cell-based. To be noted: PC-3. Put shortly:
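PC3 cells exposed to compound for 3 h. Lysates run on SDS–PAGE and probed for pAkt Ser473 by Western blot, with actin as internal control.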

Assay [3] has the same target. Put plainly: Ratio of IC50 for WR1 to compound IC50 for PI3Kalpha using diC8-PI(4,5)P2 as substrate after 3 hrs by competitive fluorescence polarization assay.

T1 sequence (P42336 whole entry, canonical isoform): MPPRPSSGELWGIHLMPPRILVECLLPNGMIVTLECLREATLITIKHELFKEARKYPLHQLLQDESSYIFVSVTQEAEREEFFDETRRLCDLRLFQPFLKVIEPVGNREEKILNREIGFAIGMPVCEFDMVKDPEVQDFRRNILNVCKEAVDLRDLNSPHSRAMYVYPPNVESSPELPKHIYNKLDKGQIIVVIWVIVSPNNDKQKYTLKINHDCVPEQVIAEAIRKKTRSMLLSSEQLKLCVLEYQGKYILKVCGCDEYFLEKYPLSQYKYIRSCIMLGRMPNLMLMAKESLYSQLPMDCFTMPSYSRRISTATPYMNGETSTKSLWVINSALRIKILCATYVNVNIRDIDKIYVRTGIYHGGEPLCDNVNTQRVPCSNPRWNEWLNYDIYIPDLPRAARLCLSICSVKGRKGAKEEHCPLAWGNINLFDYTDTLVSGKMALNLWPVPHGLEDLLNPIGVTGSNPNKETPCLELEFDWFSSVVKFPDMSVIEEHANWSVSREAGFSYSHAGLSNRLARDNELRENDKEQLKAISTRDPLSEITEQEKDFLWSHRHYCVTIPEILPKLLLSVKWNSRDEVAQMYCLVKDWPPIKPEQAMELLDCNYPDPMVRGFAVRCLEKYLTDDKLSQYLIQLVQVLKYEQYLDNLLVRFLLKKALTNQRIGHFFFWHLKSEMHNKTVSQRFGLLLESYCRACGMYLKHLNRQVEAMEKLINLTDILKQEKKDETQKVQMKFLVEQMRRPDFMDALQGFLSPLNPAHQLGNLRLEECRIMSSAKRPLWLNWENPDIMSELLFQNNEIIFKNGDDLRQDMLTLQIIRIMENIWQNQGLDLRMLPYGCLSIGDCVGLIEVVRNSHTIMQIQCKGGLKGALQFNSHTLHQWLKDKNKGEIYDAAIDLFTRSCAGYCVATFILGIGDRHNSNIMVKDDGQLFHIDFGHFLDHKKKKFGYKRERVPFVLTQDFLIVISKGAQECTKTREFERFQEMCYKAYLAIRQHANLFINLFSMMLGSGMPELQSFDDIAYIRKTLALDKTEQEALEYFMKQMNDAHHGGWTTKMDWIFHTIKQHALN

With `O=S(=O)(c1ccccc1)c1nc2ccccc2nc1N1CCCC(O)C1` (stereo unspecified), the 50% inhibitory concentration (IC50) in the assay on HL-60 stood at 3.02 µM; in the assay on KB, 3.59 µM; with PC-3, 2.1 µM; in the assay on HCT-116, 1.39 µM; in the assay with A549 it was 0.31 µM.
As to `O=S(=O)(c1ccc(Br)cc1)c1nc2ccccc2nc1N1CCC(O)CC1`, the half-maximal inhibitory concentration (IC50) was found to be 0.34 µM in the assay on HL-60; 2.32 µM with KB; 0.025 µM in assay [1]; 2.02 µM in the assay with PC-3; 1.65 µM with HCT-116; 0.95 µM in the assay on A549. For the same compound, in assay [2], the inhibition result was “Active”.
For `O=S(=O)(c1ccc(Br)cc1)c1nc2ccccc2nc1N1CCCC1`, the concentration for half-maximal inhibition (IC50) with HL-60 was 6.07 µM; with KB, greater than 50 µM; in the assay on PC-3 it was greater than 50 µM; in the assay with HCT-116, 37.7 µM; with A549, greater than 50 µM.
Consider `O=S(=O)(c1ccc(F)cc1)c1nc2ccccc2nc1N1CCc2ccccc2C1`, for which the half-inhibitory concentration (IC50) came out at 4.08 µM in the assay with HL-60; 35.4 µM in the assay with KB; 9.23 µM in the assay with PC-3; 16.6 µM with HCT-116; 22.9 µM in the assay on A549.
Take `O=S(=O)(c1ccccc1)c1nc2ccccc2nc1N1CCOCC1`: the IC50 was 4.47 µM in the assay on HL-60; 0.44 µM in assay [1]; 18.9 µM in the assay on PC-3; 5.35 µM in the assay on HCT-116; 12.6 µM in the assay on A549.
`O=S(=O)(c1ccc(Br)cc1)c1nc2ccccc2nc1N1CCc2ccccc2C1`: the half-inhibitory concentration (IC50) was 2.61 µM with HL-60; greater than 50 µM with KB; greater than 50 µM in the assay with PC-3; greater than 50 µM with HCT-116; greater than 50 µM in the assay on A549.
Regarding `O=S(=O)(c1ccc(F)cc1)c1nc2ccccc2nc1N1CCCC1`, the concentration for half-maximal inhibition (IC50) was 12.8 µM in the assay with HL-60; 30.1 µM in the assay on KB; 12.4 µM with PC-3; 20.6 µM in the assay with HCT-116; 31.1 µM in the assay on A549.
On the same counts, the results for `O=S(=O)(c1ccc(Br)cc1)c1nc2ccccc2nc1N1CCCC(O)C1` (stereo unspecified) are 3.43 µM, 3.72 µM, 3.69 µM, 2.11 µM and 2.1 µM.
For `O=S(=O)(c1ccc(F)cc1)c1nc2ccccc2nc1N1CCCC(O)C1` (stereo unspecified), the IC50 in the assay on HL-60 stood at 2.62 µM; in the assay with KB, 18.3 µM; in the assay with PC-3, 2.13 µM; in the assay on HCT-116 it was 5.5 µM; with A549, 8.17 µM.
`O=S(=O)(c1ccccc1)c1nc2ccccc2nc1N1CCc2ccccc2C1`: the IC50 in the assay with HL-60 was 0.88 µM; with KB, 26.3 µM; in assay [1], greater than 50 µM; in the assay on PC-3, 5.01 µM; in the assay with HCT-116, 18.7 µM; with A549, 19.8 µM.
For `Cc1ccc(S(=O)(=O)c2nc3ccccc3nc2N2CCCC(O)C2)cc1` (stereo unspecified), the IC50 in the assay on HL-60 is 6.08 µM; with KB, 6.08 µM; with PC-3, 5.33 µM; in the assay with HCT-116, 3.27 µM; in the assay on A549, 1.35 µM.
In the case of `Cc1ccc(S(=O)(=O)c2nc3ccccc3nc2N2CCc3ccccc3C2)cc1`, the 50% inhibitory concentration (IC50) in the assay with HL-60 was 3.61 µM; in the assay on KB it was 32.1 µM; in the assay on PC-3, 22.4 µM; in the assay on HCT-116 it was 39 µM; in the assay with A549, greater than 50 µM.
The matching figures for `O=S(=O)(c1ccc(F)cc1)c1nc2ccccc2nc1N1CCC(O)CC1`: 1.45 µM, 9.58 µM, 2.01 µM, 1.34 µM and 20.2 µM.
For the compound `COc1ccc(S(=O)(=O)c2nc3ccccc3nc2N2CCC(O)CC2)cc1`, the IC50 amounted to 3.23 µM in the assay with HL-60; 8.06 µM with KB; 9.73 µM in the assay with PC-3; 4.69 µM with HCT-116; 5.11 µM in the assay with A549.
For the compound `O=S(=O)(c1ccccc1)c1nc2ccccc2nc1N1CCCC1`, the half-inhibitory concentration (IC50) came to 3.46 µM with HL-60; 35.8 µM in the assay with KB; 21.8 µM in assay [1]; 20.8 µM in the assay with PC-3; 24.2 µM with HCT-116; 34.8 µM in the assay with A549.
Turning to `COc1ccc(S(=O)(=O)c2nc3ccccc3nc2N2CCCC2)cc1`, the 50% inhibitory concentration (IC50) in the assay on HL-60 was 16 µM; in the assay on KB, greater than 50 µM; with PC-3 it was greater than 50 µM; with HCT-116, greater than 50 µM; with A549, greater than 50 µM.
As to `COc1ccc(S(=O)(=O)c2nc3ccccc3nc2N2CCc3ccccc3C2)cc1`, the IC50 in the assay on HL-60 is 3.69 µM; in the assay on KB, greater than 50 µM; with PC-3, greater than 50 µM; in the assay on HCT-116, 22.1 µM; in the assay on A549, greater than 50 µM.
As to `COc1ccc(S(=O)(=O)c2nc3ccccc3nc2N2CCCC(O)C2)cc1` (stereo unspecified), the IC50 in the assay with HL-60 is 3.05 µM; in the assay on KB, 2.12 µM; in the assay with PC-3, 3.41 µM; in the assay with HCT-116 it was 3.52 µM; with A549, 2.18 µM.
Turning to `O=S(=O)(c1ccccc1)c1nc2ccccc2nc1N1CCC(O)CC1`, the IC50 in the assay with HL-60 worked out at 2.9 µM; in the assay on KB, 5.36 µM; in assay [1], 0.079 µM; with PC-3, 4.98 µM; with HCT-116, 1.87 µM; in the assay with A549 it was 2.06 µM. The Ratio IC50 in assay [3] is 6.
`Cc1ccc(S(=O)(=O)c2nc3ccccc3nc2N2CCCC2)cc1`: the IC50 in the assay on HL-60 is 9.72 µM; in the assay on KB it was greater than 50 µM; with PC-3, greater than 50 µM; in the assay with HCT-116, greater than 50 µM; in the assay on A549 it was greater than 50 µM.
For the compound `Cc1ccc(S(=O)(=O)c2nc3ccccc3nc2N2CCC(O)CC2)cc1`, the concentration for half-maximal inhibition (IC50) was 4.05 µM in the assay on HL-60; 6.14 µM in the assay on KB; 9.52 µM in the assay on PC-3; 5.44 µM in the assay on HCT-116; 4.02 µM in the assay on A549.
